Experimental data of several laboratories.
PPO3: PPO3 (Agaricus bisporus, UniProt C7FF04)
HTR2A: 5-hydroxytryptamine receptor 2A (HTR2A, Homo sapiens, UniProt P28223)
HDAC2: Histone deacetylase 2 (HDAC2, Homo sapiens, UniProt Q92769)

Cc1ccc(-c2cc(-c3ccc(-c4cc(-c5ccc(C)cc5)nc(N)n4)cc3)nc(N)n2)cc1
IC50 (PPO3; enzyme activity, inhibitor, absorbance): 37.2 µM

CN(C(=O)c1cn[nH]n1)C1CCN(CCc2cccc(Cl)c2Cl)C1 (stereo not drawn)
IC50 (HTR2A; calcium signal, antagonist): 0.907 µM

Nc1nc(-c2ccc(I)cc2)cc(-c2ccc(-c3cc(-c4ccc(I)cc4)nc(N)n3)cc2)n1
IC50 (PPO3; enzyme activity, inhibitor, absorbance): 30.6 µM

O=C(NO)c1cncc(OS(=O)(=O)Oc2ccc3ccccc3c2)c1
IC50 (HDAC2; enzyme activity, inhibitor, fluorescence): 1.46 µM

C#Cc1ccc2c(=O)[nH]nc(Cc3ccc(F)c(C(=O)N4CCN(C(=O)C=C)CC4)c3)c2c1
IC50 (Poly [ADP-ribose] polymerase 1 (PARP1, Homo sapiens, UniProt P09874); enzyme activity, inhibitor): 0.85 µM

Nc1nc(-c2ccc(F)cc2)cc(-c2ccc(-c3cc(-c4ccc(F)cc4)nc(N)n3)cc2)n1
IC50 (PPO3; enzyme activity, inhibitor, absorbance): 46 µM

C=CCNC(=O)C(C)N1CCCC(c2ccc(O)cc2)C1 (stereo not drawn)
IC50 (HTR2A; calcium signal, antagonist): 15.8 µM

CN(C)C(=O)c1cc2cnc(Nc3ccc(N4CCNCC4)cn3)nc2n1C1CCCC1
IC50 (3',5'-cyclic-AMP phosphodiesterase 4A (PDE4A, Homo sapiens, UniProt P27815); enzyme activity, inhibitor, TR-FRET): 0.25 µM

c1ccc(O[C@H]2CCN(Cc3ccc(-c4ccn[nH]4)o3)C2)cc1
IC50 (HTR2A; calcium signal, antagonist): 5.2 µM

O=C(NO)c1cncc(OS(=O)(=O)Oc2ccc(C(F)(F)F)cc2)c1
IC50 (HDAC2; enzyme activity, inhibitor, fluorescence): 5.61 µM

NCC1Cc2cc(F)ccc2N(C(=O)Cc2cc(F)ccc2Br)C1 (stereo not drawn)
IC50 (HTR2A; calcium signal, antagonist): 1.16 µM

CCc1c(C)nc(-c2ccc(Cl)s2)nc1Nc1ccc(CC(=O)O)cc1
IC50 (cGMP-specific 3',5'-cyclic phosphodiesterase (PDE5A, Homo sapiens, UniProt O76074); enzyme activity, inhibitor, FP): ~154 µM
